Data taken from ChEMBL document CHEMBL5346889, “Discovery of 4-oxo-N-phenyl-1,4-dihydroquinoline-3-carboxamide derivatives as novel anti-inflammatory agents for the treatment of acute lung injury and sepsis” (Eur J Med Chem, 2023).
The source made the active and inactive calls. The rule behind the calls is not given here.

How the values were obtained:
J774.A1 [1] = experiment: Antiinflammatory activity in LPS-induced mouse J774.A1 cells assessed as inhibition of LPS-induced IL-6 release at 10 uM preincubated for 30 mins followed by LPS stimulation for 24 hrs by ELISA method; assay type: functional; settings: time 24.5 hrs
In short: (§1)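 J774A.1 macrophages pretreated 30 min at 10 μM, then challenged with LPS 0.5 μg/mL for 24 h at 37 °C, 5% CO2. Medium IL-6 and TNF-α measured by ELISA, normalized to total lysate protein.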

J774.A1 [2] = experiment: Antiinflammatory activity in LPS-induced mouse J774.A1 cells assessed as inhibition of LPS-induced TNF-alpha release at 10 uM preincubated for 30 mins followed by LPS stimulation for 24 hrs by ELISA method; assay type: functional; settings: time 24.5 hrs; in short: as §1
Mus musculus [3] = experiment: Antiinflammatory activity in LPS-induced C57/BL6 mouse acute lung injury model assessed as decrease in TNF-alpha expression level at 20 mg/kg via oral gavage preincubated for 30 mins followed by LPS stimulation for 6 hrs by RT-qPCR method; assay type: functional, organism-based; settings: time 6.5 hrs
In short: (§2)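 Male C57BL/6 mice, six weeks old, n = 8 per group. Dosed 20 mg/kg orally 30 min before intratracheal LPS 5 mg/kg; dexamethasone 20 mg/kg as comparator. Lung tissue collected 6 h after LPS. RNA extracted with TRIzol; IL-6 and TNF-α transcripts by RT-qPCR, normalized to β-actin; n = 5 mice per group, mean ± SEM.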

Mus musculus [4] = experiment: Antiinflammatory activity in LPS-induced C57/BL6 mouse acute lung injury model assessed as decrease in IL-6 expression level at 20 mg/kg via oral gavage preincubated for 30 mins followed by LPS stimulation for 6 hrs by RT-qPCR method; assay type: functional, organism-based; settings: time 6.5 hrs; in short: as §2
Mus musculus [5] = experiment: Antiinflammatory activity in LPS-induced C57/BL6 mouse acute lung injury model assessed as decrease in IL-6 level in serum at 20 mg/kg via oral gavage preincubated for 30 mins followed by LPS stimulation for 6 hrs by ELISA; settings: time 6.5 hrs
Mus musculus [6] = experiment: Antiinflammatory activity in LPS-induced C57/BL6 mouse acute lung injury model assessed as decrease in TNF-alpha level in serum at 20 mg/kg via oral gavage preincubated for 30 mins followed by LPS stimulation for 6 hrs by ELISA; settings: time 6.5 hrs
Mus musculus [7] = experiment: Protection against LPS-induced C57/BL6 mouse acute lung injury model assessed as reduction in protein concentration in BALF at 20 mg/kg via oral gavage preincubated for 30 mins followed by LPS stimulation for 6 hrs; assay type: functional, organism-based; settings: time 6.5 hrs
In short: (§3)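 Mice dosed 20 mg/kg by gavage (dexamethasone 20 mg/kg comparator), intratracheal LPS 5 mg/kg 30 min later, killed at 6 h. Right upper lobe fixed in paraformaldehyde, H&E; lung wet/dry ratio; BALF protein, total cells and neutrophils counted; n = 5 mice per group, mean ± SEM.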

Mus musculus [8] = experiment: Protection against LPS-induced C57/BL6 mouse acute lung injury model assessed as reduction in number of total cells in BALF at 20 mg/kg via oral gavage preincubated for 30 mins followed by LPS stimulation for 6 hrs; assay type: functional, organism-based; settings: time 6.5 hrs; in short: as §3
Mus musculus [9] = experiment: Protection against LPS-induced C57/BL6 mouse acute lung injury model assessed as reduction in lung wet/dry ratio at 20 mg/kg via oral gavage preincubated for 30 mins followed by LPS stimulation for 6 hrs; assay type: functional, organism-based; settings: time 6.5 hrs; in short: as §3
Mus musculus [10] = experiment: Antiinflammatory activity in LPS-induced C57/BL6 mouse acute lung injury model assessed as decrease in TNF-alpha level in BALF at 20 mg/kg via oral gavage preincubated for 30 mins followed by LPS stimulation for 6 hrs by ELISA; settings: time 6.5 hrs
Mus musculus [11] = experiment: Antiinflammatory activity in LPS-induced C57/BL6 mouse acute lung injury model assessed as reduction in macrophage infiltration at 20 mg/kg via oral gavage preincubated for 30 mins followed by LPS stimulation for 6 hrs by immunohistochemical staining based analysis; assay type: functional, organism-based; settings: time 6.5 hrs
In short: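 Same ALI model: 20 mg/kg oral, intratracheal LPS 5 mg/kg 30 min later, lungs at 6 h. Paraffin sections given citrate (pH 6.5) antigen retrieval, 3% H2O2 and 5% BSA block, anti-F4/80 12 h at 4 °C, HRP secondary, DAB and hematoxylin; F4/80 positivity quantified; n = 5 per group.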

Mus musculus [12] = experiment: Protection against LPS-induced C57/BL6 mouse acute lung injury model assessed as improvement in structural distruption of lung tissue at 20 mg/kg via oral gavage preincubated for 30 mins followed by LPS stimulation for 6 hrs; assay type: functional, organism-based; settings: time 6.5 hrs; in short: as §3
Mus musculus [13] = experiment: Protection against LPS-induced C57/BL6 mouse acute lung injury model assessed as improvement in alveolar wall thickening at 20 mg/kg via oral gavage preincubated for 30 mins followed by LPS stimulation for 6 hrs; assay type: functional, organism-based; settings: time 6.5 hrs; in short: as §3
Mus musculus [14] = experiment: Antiinflammatory activity in LPS-induced C57/BL6 mouse acute lung injury model assessed as decrease in IL-6 level in BALF at 20 mg/kg via oral gavage preincubated for 30 mins followed by LPS stimulation for 6 hrs by ELISA; settings: time 6.5 hrs
Mus musculus [15] = experiment: Protection against LPS-induced C57/BL6 mouse acute lung injury model assessed as reduction in number of neutrophils in BALF at 20 mg/kg via oral gavage preincubated for 30 mins followed by LPS stimulation for 6 hrs; assay type: functional, organism-based; settings: time 6.5 hrs; in short: as §3
J774.A1 [16] = experiment: Antiinflammatory activity in LPS-induced mouse J774.A1 cells assessed as inhibition of LPS-induced TNF-alpha release preincubated for 30 mins followed by LPS stimulation for 24 hrs by ELISA method; assay type: functional, cell-based
In short: (§4)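 Dose-response in J774A.1 cells: 30 min pretreatment at 10, 5, 2.5 or 1.25 μM, then LPS 0.5 μg/mL for 24 h. IL-6 and TNF-α by ELISA, normalized to lysate protein; IC50 from the dose-response; 3 independent experiments, mean ± SEM.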

J774.A1 [17] = experiment: Cytotoxicity against mouse J774.A1 cells assessed as reduction in cell viability at 10 uM incubated for 24 hrs by MTT assay; assay type: functional, cell-based
In short: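 J774A.1 macrophages exposed to 10 μM for 24 h; MTT at 5 mg/mL added for 4 h; absorbance read at 490 nm; viability expressed as percent of DMSO control.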

J774.A1 [18] = experiment: Antiinflammatory activity in LPS-induced mouse J774.A1 cells assessed as inhibition of LPS-induced IL-6 release preincubated for 30 mins followed by LPS stimulation for 24 hrs by ELISA method; assay type: functional, cell-based; in short: as §4

| Structure (SMILES) | inhibition at 10 µM (J774.A1 [1]) [%] | inhibition (J774.A1 [2]) | inhibition at 10 µM (J774.A1 [2]) [%] | other results |
| --- | --- | --- | --- | --- |
| COc1cc2ncnc(Oc3cccc(NC(=O)c4cn(-c5ccccc5)c5ccccc5c4=O)c3)c2cc1OC | 42.4 | inactive |  |  |
| COc1cc2nccc(Oc3cccc(NC(=O)c4cn(-c5ccc(Cl)cc5)c5ccccc5c4=O)c3)c2cc1OC | 60.2 | inactive |  |  |
| COc1cc2ncnc(Oc3cccc(NC(=O)c4cn(-c5ccc(Br)cc5F)c5ccccc5c4=O)c3)c2cc1OC |  | inactive |  | inhibition (J774.A1 [1]): inactive |
| COc1cc2ncnc(Oc3cccc(NC(=O)c4cn(-c5ccc(Cl)cc5)c5ccccc5c4=O)c3)c2cc1OC | 32.3 | inactive |  |  |
| COc1cc2nccc(Oc3cccc(NC(=O)c4cn(-c5ccc(OC(F)(F)F)cc5)c5ccccc5c4=O)c3)c2cc1OC | 66.4 |  | 33.3 |  |
| COc1cc2ncnc(Oc3ccc(NC(=O)c4cn(-c5ccc(Cl)cc5)c5ccccc5c4=O)cc3)c2cc1OC | 30.5 | inactive |  |  |
| COc1cc2ncnc(Oc3ccc(NC(=O)c4cn(-c5ccc(OC(F)(F)F)cc5)c5ccccc5c4=O)cc3)c2cc1OC | 35.9 |  | 54.9 |  |
| COc1cc2nccc(Oc3cccc(NC(=O)c4cn(-c5ccccc5)c5ccccc5c4=O)c3)c2cc1OC | 44.8 | inactive |  |  |
| COc1cc2ncnc(Oc3cccc(NC(=O)c4cn(-c5ccc(F)cc5)c5ccccc5c4=O)c3)c2cc1OC | 45.4 | inactive |  |  |
| COc1cc2ncnc(Oc3ccc(NC(=O)c4cn(-c5ccc(F)cc5)c5ccccc5c4=O)cc3)c2cc1OC | 57 |  | 48 |  |
| COc1cc2ncnc(Oc3ccc(NC(=O)c4cn(-c5ccc(F)c(Cl)c5)c5ccccc5c4=O)cc3)c2cc1OC | 39.6 |  | 48 |  |
| C[C@@H]1C[C@H]2[C@@H]3CCC4=CC(=O)C=C[C@]4(C)[C@@]3(F)[C@@H](O)C[C@]2(C)[C@@]1(O)C(=O)CO |  |  |  | Activity (Mus musculus [3]): Active; Activity (Mus musculus [4]): Active; Activity (Mus musculus [5]): Active; Activity (Mus musculus [6]): Active; Activity (Mus musculus [7]): Active; Activity (Mus musculus [8]): Active; Activity (Mus musculus [9]): Active; Activity (Mus musculus [10]): Active; Activity (Mus musculus [11]): Active; Activity (Mus musculus [12]): Active; Activity (Mus musculus [13]): Active; Activity (Mus musculus [14]): Active; Activity (Mus musculus [15]): Active |
| COc1cc2ncnc(Oc3ccc(NC(=O)c4cn(-c5ccc(Br)cc5)c5ccccc5c4=O)cc3)c2cc1OC |  |  | 22.4 | inhibition (J774.A1 [1]): inactive |
| COc1cc2nccc(Oc3ccc(NC(=O)c4cn(-c5ccc(Br)cc5F)c5ccccc5c4=O)cc3)c2cc1OC | 26.7 | inactive |  |  |
| COc1cc2ncnc(Oc3ccc(NC(=O)c4cn(-c5ccccc5)c5ccccc5c4=O)cc3)c2cc1OC | 38.1 |  | 30.5 |  |
| COc1cc2ncnc(Oc3ccc(NC(=O)c4cn(-c5ccc(Br)cc5F)c5ccccc5c4=O)cc3)c2cc1OC | 13.3 | inactive |  |  |
| COc1cc2nccc(Oc3ccc(NC(=O)c4cn(-c5ccc(F)c(Cl)c5)c5ccccc5c4=O)cc3)c2cc1OC | 62.2 |  | 67.7 |  |
| COc1cc2ncnc(Oc3cccc(NC(=O)c4cn(-c5ccc(OC(F)(F)F)cc5)c5ccccc5c4=O)c3)c2cc1OC | 10.4 |  | 7.66 |  |
| COc1cc2ncnc(Oc3cccc(NC(=O)c4cn(-c5ccc(Br)cc5)c5ccccc5c4=O)c3)c2cc1OC | 20.4 | inactive |  |  |
| COc1cc2nccc(Oc3ccc(NC(=O)c4cn(-c5ccc(F)cc5)c5ccccc5c4=O)cc3)c2cc1OC | 77.4 |  | 83.1 | IC50 (J774.A1 [16]): 3460 nM; inhibition (J774.A1 [16]; dose 1.25-10 µM, time 24.5 hrs): Dose-Dependent Effect; Activity (J774.A1 [17]): inactive; IC50 (J774.A1 [18]): 2330 nM; inhibition (J774.A1 [18]; dose 1.25-10 µM, time 24.5 hrs): Dose-Dependent Effect |
| COc1cc2nccc(Oc3cccc(NC(=O)c4cn(-c5ccc(Br)cc5)c5ccccc5c4=O)c3)c2cc1OC | 37.1 | inactive |  |  |
| COc1cc2nccc(Oc3cccc(NC(=O)c4cn(-c5ccc(F)cc5)c5ccccc5c4=O)c3)c2cc1OC | 51.3 | inactive |  |  |
| COc1cc2nccc(Oc3ccc(NC(=O)c4cn(-c5ccc(Br)cc5)c5ccccc5c4=O)cc3)c2cc1OC | 41.7 |  | 71.7 |  |
| COc1cc2nccc(Oc3ccc(NC(=O)c4cn(-c5ccc(OC(F)(F)F)cc5)c5ccccc5c4=O)cc3)c2cc1OC | 50.5 |  | 67.6 |  |
| COc1cc2nccc(Oc3cccc(NC(=O)c4cn(-c5ccc(F)c(Cl)c5)c5ccccc5c4=O)c3)c2cc1OC | 49.7 |  | 32.6 |  |
| COc1cc2nccc(Oc3cccc(NC(=O)c4cn(-c5ccc(Br)cc5F)c5ccccc5c4=O)c3)c2cc1OC | 52.9 | inactive |  |  |
| COc1cc2nccc(Oc3ccc(NC(=O)c4cn(-c5ccc(Cl)cc5)c5ccccc5c4=O)cc3)c2cc1OC | 32 |  | 63.5 |  |
| COc1cc2ncnc(Oc3cccc(NC(=O)c4cn(-c5ccc(F)c(Cl)c5)c5ccccc5c4=O)c3)c2cc1OC | 33.9 |  | 36 |  |
